# Reference: ChEMBL document CHEMBL4665798, “Novel Human Urate Transporter 1 Inhibitors as Hypouricemic Drug Candidates with Favorable Druggability” (J Med Chem, 2020)
# Columns and labels:
# [1] = AUC (0 to infinity) in male Kunming mouse at 2 mg/kg, po by LC-MS/MS analysis; format: ADME, organism-based; set-up: time infinity, route oral, dose 2 mg/kg; conditions: in vivo
# Summary of the method: (§1)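 Male Kunming mice, ten in total, split into five groups; single oral dose in PEG 400/normal saline (70/30, v/v). Blood taken from submandibular or saphenous vein into K2EDTA tubes at 0.25, 0.5, 1, 2, 4, 8, 24, 48, 72 h. Plasma spun at about 4 °C and kept at -70 °C. Acetonitrile precipitation with dexamethasone internal standard, then LC-MS/MS against plasma standard curves.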
# [2] = Sub-acute toxicity in Kunming mouse assessed as congestion in hepatic central vein at 50 mg/kg, po administered as single dose every other day for 14 days by H and E staining based assay; format: organism-based; conditions: in vivo, 336 h, time 14 day
# Mus musculus = test: Hypouricemic activity in Kunming mouse model of xanthine/potassium oxonate-induced acute hyperuricemia assessed as decrease in serum uric acid level at 2 mg/kg administered 3 hrs prior to xanthine/potassium oxonate and measured after 6 hrs relative to control; format: functional; set-up: scale not given: the % may be the effect or the level left; conditions: time 9 hrs
# Summary of the method: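 Male Kunming mice, hyperuricemia induced by intragastric xanthine plus subcutaneous potassium oxonate (0.2 mL each). […] Groups: normal vehicle, untreated model, active control, test. Serum uric acid measured. Decrease ratio = (model SUA − compound SUA)/(model SUA − vehicle SUA).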
# [3] = Acute toxicity in Kunming mouse assessed as induction of abnormal behaviors by measuring lethargy at 500 mg/kg, ig; format: organism-based; conditions: in vivo, po
# [4] = Half-life in male Kunming mouse at 2 mg/kg, po by LC-MS/MS analysis; format: ADME, organism-based; conditions: in vivo; summary of the method: as §1
# [5] = Cmax in male Kunming mouse at 2 mg/kg, po by LC-MS/MS analysis; format: ADME, organism-based; set-up: route oral, dose 2 mg/kg; conditions: in vivo; summary of the method: as §1
# [6] = MRT (0 to infinity) in male Kunming mouse at 50 mg/kg, po by LC-MS/MS analysis; format: ADME, organism-based; conditions: in vivo; summary of the method: as §1
# [7] = MRT (0 to infinity) in male Kunming mouse at 2 mg/kg, po by LC-MS/MS analysis; format: ADME, organism-based; conditions: in vivo; summary of the method: as §1
# [8] = Acute toxicity in male Kunming mouse assessed as change in body weight at 500 mg/kg, ig measured for 1 week; format: organism-based; conditions: in vivo, po, 168 h, time 1 weeks
# [9] = Half-life in male Kunming mouse at 50 mg/kg, po by LC-MS/MS analysis; format: ADME, organism-based; conditions: in vivo; summary of the method: as §1
# [10] = Acute toxicity in Kunming mouse assessed as death at 250 mg/kg, ig measured for 1 week relative to control; format: organism-based; conditions: in vivo, po, 168 h, time 1 weeks
# Summary of the method: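 Kunming mice of 10-12 g, 12 per group (6 male, 6 female), fasted 12 h. Single intragastric dose of a suspension in 5% CMC-Na. Deaths, behaviour (lethargy, clonic convulsion, anorexia, ruffled fur) and body weight followed for one week and compared with vehicle controls.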
# [11] = AUC (0 to t) in male Kunming mouse at 2 mg/kg, po by LC-MS/MS analysis; format: ADME, organism-based; set-up: dose 2 mg/kg; conditions: in vivo; summary of the method: as §1
# [12] = Sub-acute toxicity in Kunming mouse assessed as edema in proximal tubule at 50 mg/kg, po administered as single dose every other day for 14 days by H and E staining based assay; format: organism-based; conditions: in vivo, 336 h, time 14 day
# Summary of the method: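 Kunming mice, n = 4 per sex, fasted 12 h. Dosed orally on D0, D2, D4, D6, D8, D10 and D12; controls received an equal volume of vehicle. Weighed before each dose. Killed at D14; heart, liver, spleen, lung and kidney taken for haematoxylin and eosin staining.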
# [13] = Tmax in male Kunming mouse at 50 mg/kg, po by LC-MS/MS analysis; format: ADME, organism-based; conditions: in vivo; summary of the method: as §1
# [14] = Sub-acute toxicity in male Kunming mouse assessed as increase in body weight at 50 mg/kg, po administered once every second day for 14 days; format: organism-based; conditions: in vivo, 336 h, time 14 day
# [15] = Acute toxicity in female Kunming mouse assessed as change in body weight at 500 mg/kg, ig measured for 1 week; format: organism-based; conditions: in vivo, po, 168 h, time 1 weeks
# [16] = Sub-acute toxicity in female Kunming mouse assessed as increase in body weight at 50 mg/kg, po administered once every second day for 14 days; format: organism-based; conditions: in vivo, 336 h, time 14 day
# Rattus norvegicus = species: Rattus norvegicus; test: Hypouricemic activity in rat model of xanthine/potassium oxonate-induced acute hyperuricemia assessed as decrease in serum uric acid level relative to control; format: functional; set-up: scale not given: the % may be the effect or the level left
# [17] = Sub-acute toxicity in Kunming mouse assessed as ballooning degeneration of liver at 50 mg/kg, po administered as single dose every other day for 14 days by H and E staining based assay; format: organism-based; conditions: in vivo, 336 h, time 14 day
# [18] = Sub-acute toxicity in Kunming mouse assessed as hepatocellular condensation of liver at 50 mg/kg, po administered as single dose every other day for 14 days by H and E staining based assay; format: organism-based; conditions: in vivo, 336 h, time 14 day
# [19] = Tmax in male Kunming mouse at 2 mg/kg, po by LC-MS/MS analysis; format: ADME, organism-based; conditions: in vivo; summary of the method: as §1
# [20] = AUC (0 to infinity) in male Kunming mouse at 50 mg/kg, po by LC-MS/MS analysis; format: ADME, organism-based; set-up: route oral, time infinity, dose 50 mg/kg; conditions: in vivo; summary of the method: as §1
# [21] = Sub-acute toxicity in Kunming mouse assessed as hydropic degeneration of hepatocytes at 50 mg/kg, po administered as single dose every other day for 14 days by H and E staining based assay; format: organism-based; conditions: in vivo, 336 h, time 14 day
# [22] = Acute toxicity in Kunming mouse assessed as induction of abnormal behaviors by measuring clonic convulsion at 500 mg/kg, ig; format: organism-based; conditions: in vivo, po
# [23] = Acute toxicity in Kunming mouse assessed as induction of abnormal behaviors by measuring anorexia at 500 mg/kg, ig; format: organism-based; conditions: in vivo, po
# [24] = Cmax in male Kunming mouse at 50 mg/kg, po by LC-MS/MS analysis; format: ADME, organism-based; set-up: route oral, dose 50 mg/kg; conditions: in vivo; summary of the method: as §1
# [25] = AUC (0 to t) in male Kunming mouse at 50 mg/kg, po by LC-MS/MS analysis; format: ADME, organism-based; set-up: dose 50 mg/kg; conditions: in vivo; summary of the method: as §1
# [26] = molecular target: T1, Solute carrier family 22 member 12 (Homo sapiens, UniProt Q96S37); test: Inhibition of human URAT1 expressed in HEK293T cells assessed as reduction in [14C]uric acid uptake preincubated for 15 mins followed by [14C]uric acid addition by liquid scintillation counting method; format: cell-based
# T1 sequence (Q96S37 whole entry): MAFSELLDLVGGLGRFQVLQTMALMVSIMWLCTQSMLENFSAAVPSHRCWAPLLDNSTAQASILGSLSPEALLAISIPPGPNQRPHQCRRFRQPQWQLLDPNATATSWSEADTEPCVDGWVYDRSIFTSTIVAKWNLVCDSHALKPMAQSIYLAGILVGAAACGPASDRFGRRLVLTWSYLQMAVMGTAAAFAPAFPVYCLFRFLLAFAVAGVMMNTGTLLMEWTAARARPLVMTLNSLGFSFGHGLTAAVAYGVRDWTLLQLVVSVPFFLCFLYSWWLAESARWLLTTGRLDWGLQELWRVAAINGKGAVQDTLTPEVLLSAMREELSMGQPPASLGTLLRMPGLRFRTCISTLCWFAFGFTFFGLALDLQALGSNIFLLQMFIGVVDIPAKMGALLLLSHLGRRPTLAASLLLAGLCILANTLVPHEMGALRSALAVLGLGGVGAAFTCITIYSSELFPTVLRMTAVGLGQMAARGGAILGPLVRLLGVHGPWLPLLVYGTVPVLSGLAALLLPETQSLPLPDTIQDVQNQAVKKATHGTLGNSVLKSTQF
# [27] = molecular target: T2, Solute carrier family 2, facilitated glucose transporter member 9 (Homo sapiens, UniProt Q9NRM0); test: Inhibition of GLUT9 (unknown origin)
# T2 sequence (Q9NRM0 whole entry): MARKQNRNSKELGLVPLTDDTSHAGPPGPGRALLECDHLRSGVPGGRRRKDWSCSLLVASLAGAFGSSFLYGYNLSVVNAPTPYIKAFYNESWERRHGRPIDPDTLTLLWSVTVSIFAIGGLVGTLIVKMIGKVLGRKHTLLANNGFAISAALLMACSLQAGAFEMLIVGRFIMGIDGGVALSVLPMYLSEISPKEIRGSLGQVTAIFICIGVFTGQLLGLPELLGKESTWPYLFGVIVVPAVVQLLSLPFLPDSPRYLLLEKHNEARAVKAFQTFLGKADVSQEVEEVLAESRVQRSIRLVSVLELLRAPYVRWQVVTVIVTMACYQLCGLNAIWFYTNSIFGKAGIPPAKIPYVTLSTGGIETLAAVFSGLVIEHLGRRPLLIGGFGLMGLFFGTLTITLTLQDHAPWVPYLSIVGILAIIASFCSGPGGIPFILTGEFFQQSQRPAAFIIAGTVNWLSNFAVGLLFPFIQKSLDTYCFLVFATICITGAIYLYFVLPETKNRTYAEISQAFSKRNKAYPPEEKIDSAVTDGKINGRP
smiles,measurement,setting,value
O=C(O)CSc1nnc(Br)n1-c1ccc(C2CC2)c2ccccc12,AUC(0-inf),[1],7120 ng·h/mL
same,Activity,[2],Toxic
same,Activity,Mus musculus,27.06%
same,Activity,[3],Non-Toxic
same,half-life,[4],3.08 h
same,Cmax,[5],1500 ng/mL
same,MRT inf,[6],6.35 h
same,MRT inf,[7],5.09 h
same,Activity,[8],Non-Toxic
same,half-life,[9],7.46 h
same,Activity,[10],Toxic
same,AUC(0-t),[11],7080 ng·h/mL
same,Activity,[12],Toxic
same,Tmax,[13],1 h
same,Activity,[14],Non-Toxic
same,Activity,[15],Non-Toxic
same,Activity,[16],Non-Toxic
same,Activity,Rattus norvegicus,52.99%
same,Activity,[17],Toxic
same,Activity,[18],Toxic
same,Tmax,[19],0.667 h
same,AUC(0-inf),[20],145000 ng·h/mL
same,Activity,[21],Toxic
same,Activity,[22],Non-Toxic
same,Activity,[23],Non-Toxic
same,Cmax,[24],26500 ng/mL
same,AUC(0-t),[25],144000 ng·h/mL
O=C(CSc1nnc(Br)n1-c1ccc(C2CC2)c2ccccc12)NS(=O)(=O)c1ccc(F)cc1F,Activity,Mus musculus,93.78%
same,IC50,[26],7.29 µM
same,IC50,[27],32.2 µM
O=C(O)C1(Sc2nc3ncccc3n2-c2ccc(C3CC3)c3ccccc23)CCC1,Activity,Mus musculus,62.18%
same,Activity,[12],Toxic
